Consider ten compounds from ChEMBL document CHEMBL1148400, “Synthesis of nitro esters of prednisolone, new compounds combining pharmacological properties of both glucocorticoids and nitric oxide” (J Med Chem, 2004).

A short description of data set [1]: Water solubility was determined. Type of data set: ADME. In a few lines:
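Excess compound stirred in pH 7.4 phosphate buffer 3 h (25 °C), filtered 0.45 μm; saturated solution absorbance read at each compound's UV maximum and concentration derived against a standard solution; reported in mM.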

Data set [2] has as its target T1, Glucocorticoid receptor (Homo sapiens) (UniProt P04150).
T1 sequence (whole entry): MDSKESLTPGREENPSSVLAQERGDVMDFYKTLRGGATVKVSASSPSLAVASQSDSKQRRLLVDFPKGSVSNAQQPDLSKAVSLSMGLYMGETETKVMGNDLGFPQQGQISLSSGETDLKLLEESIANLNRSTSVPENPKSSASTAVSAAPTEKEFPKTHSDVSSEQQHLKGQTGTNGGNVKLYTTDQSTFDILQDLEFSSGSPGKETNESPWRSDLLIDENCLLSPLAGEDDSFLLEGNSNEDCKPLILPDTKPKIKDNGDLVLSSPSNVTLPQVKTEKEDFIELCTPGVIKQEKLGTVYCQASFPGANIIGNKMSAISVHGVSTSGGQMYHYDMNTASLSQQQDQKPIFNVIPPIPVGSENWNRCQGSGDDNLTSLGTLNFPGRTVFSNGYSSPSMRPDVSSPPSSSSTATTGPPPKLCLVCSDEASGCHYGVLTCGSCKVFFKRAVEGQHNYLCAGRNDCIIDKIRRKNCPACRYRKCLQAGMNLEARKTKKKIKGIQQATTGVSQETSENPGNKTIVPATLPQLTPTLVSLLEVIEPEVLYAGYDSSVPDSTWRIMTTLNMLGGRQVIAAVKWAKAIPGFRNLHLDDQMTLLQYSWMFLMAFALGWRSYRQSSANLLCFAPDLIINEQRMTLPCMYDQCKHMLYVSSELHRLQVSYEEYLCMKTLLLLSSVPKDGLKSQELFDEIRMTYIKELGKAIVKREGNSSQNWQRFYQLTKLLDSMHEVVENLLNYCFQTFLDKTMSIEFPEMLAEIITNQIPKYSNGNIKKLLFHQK
Put plainly: Inhibition of [3H]dexamethasone binding to glucocorticoid receptor of human blood mononuclear cells. In a few lines: (§1)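 PBMC isolated from human blood by histopaque gradient; 1×10^6 cells in RPMI with 1% glutamine given 50 nM [3H]dexamethasone plus compound at 1 μM (from 10 mM DMSO stock; control 0.1% DMSO), 1 h at 37 °C. Four ice-cold PBS washes, bound label by scintillation minus nonspecific binding; fmol/mL and % specific displacement; n = 3.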

Data set [3] addresses T1, Glucocorticoid receptor (Homo sapiens). In words: Displacement of [3H]dexamethasone from glucocorticoid receptor of human blood mononuclear cells at 1 uM. In a few lines:
as §1

The species named for another data set is Mus musculus. Put plainly: Compound was tested for the inhibition of neutrophil (PMN) extravasation in the zymosan-induced peritonitis mouse. Also noted: unit: PMN per peritoneal cavity. Type of data set: functional. Summed up: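 Mice dosed i.p. at 13.8 μmol/kg (equimolar to 5 mg/kg prednisolone) 1 h before i.p. zymosan (1 mg in 0.5 mL saline); vehicle peanut oil. Polymorphonuclear cells recruited per peritoneal cavity counted at 4 h; % inhibition vs vehicle group; mean ± SEM, n = 5 mice/group; ANOVA with Bonferroni.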

Values after ≈ are worked out from the molar mass of the structure shown.

In the case of `C[C@]12C=CC(=O)C=C1CCC1C2[C@@H](O)C[C@@]2(C)C1CC[C@]2(O)C(=O)COC(=O)CN1CCC(CCO[N+](=O)[O-])CC1` (some centres undefined), the solubility in data set [1] is 710 µM (≈ 408 µg/mL). This compound gave a [3H]dexamethasone bound in data set [2] of 1.7 fmol/mL. Moreover, the Displacement in data set [3] is 86%.
With `C[C@]12C=CC(=O)C=C1CCC1C2[C@@H](O)C[C@@]2(C)C1CC[C@]2(O)C(=O)COC(=O)c1cccc(CO[N+](=O)[O-])c1` (some centres undefined), the [3H]dexamethasone bound in data set [2] is 19.8 fmol/mL.
In data set [1], `C[C@]12C=CC(=O)C=C1CCC1C2[C@@H](O)C[C@@]2(C)C1CC[C@]2(O)C(=O)COC(=O)CN1CCC(CCCO[N+](=O)[O-])CC1` (some centres undefined) gave a solubility of 150 µM (≈ 88.3 µg/mL). The [3H]dexamethasone bound in data set [2] is 2.3 fmol/mL. The Displacement in data set [3] was found to be 81%.
`C[C@]12C=CC(=O)C=C1CCC1C2[C@@H](O)C[C@@]2(C)C1CC[C@]2(O)C(=O)COC(=O)c1ccc(CO)cc1` (some centres undefined): the [3H]dexamethasone bound in data set [2] was determined as 5.3 fmol/mL. Besides, the Displacement in data set [3] turned out to be 57%.
Take `C[C@]12C=CC(=O)C=C1CCC1C2[C@@H](O)C[C@@]2(C)C1CC[C@]2(O)C(=O)COC(=O)CN1CCN(CCO[N+](=O)[O-])CC1` (some centres undefined): the concentration in solution in data set [1] (solubility) was 21300 µM (≈ 12300 µg/mL). In data set [2], the [3H]dexamethasone bound was found to be 4.2 fmol/mL. The compound further returned a Displacement in data set [3] of 66%. This compound returned an Activity in the data set filed under Mus musculus of 9000000.
Taken in the same sequence, the figures for `C[C@]12C=CC(=O)C=C1CCC1C2[C@@H](O)C[C@@]2(C)C1CC[C@]2(O)C(=O)COC(=O)c1ccc(CO[N+](=O)[O-])cc1` (some centres undefined) were 7 µM (≈ 3.78 µg/mL), 6.6 fmol/mL, 47% and 4100000.
`C[C@]12C=CC(=O)C=C1CC[C@@H]1[C@@H]2[C@@H](O)C[C@@]2(C)[C@H]1CC[C@]2(O)C(=O)CO` [PREDNISOLONE] gave a solubility in data set [1] of 270 µM (≈ 97.3 µg/mL). The compound also registered a [3H]dexamethasone bound in data set [2] of 5.5 fmol/mL. Also, in data set [3], the Displacement was 56%.
`C[C@]12C=CC(=O)C=C1CCC1C2[C@@H](O)C[C@@]2(C)C1CC[C@]2(O)C(=O)COC(=O)c1ccccc1CO[N+](=O)[O-]` (some centres undefined) returned a [3H]dexamethasone bound in data set [2] of 8.7 fmol/mL. In addition, in data set [3], the Displacement came to 30%.
`C[C@]12C=CC(=O)C=C1CCC1C2[C@@H](O)C[C@@]2(C)C1CC[C@]2(O)C(=O)COC(=O)CCCO[N+](=O)[O-]` (some centres undefined) had a [3H]dexamethasone bound in data set [2] of 1.6 fmol/mL. Besides, the Displacement in data set [3] amounted to 87%. Besides, the Activity in the data set listed under Mus musculus came out at 9100000.
In data set [1], `C[C@]12C=CC(=O)C=C1CCC1C2[C@@H](O)C[C@@]2(C)C1CC[C@]2(O)C(=O)COC(=O)CN1CCN(CCCO[N+](=O)[O-])CC1` (some centres undefined) displayed a solubility of 53300 µM (≈ 31400 µg/mL). Besides, the [3H]dexamethasone bound in data set [2] worked out at 2.1 fmol/mL. This compound returned a Displacement in data set [3] of 83%. In the data set filed under Mus musculus, this compound returned an Activity of 7800000.
